Assay results: ChEMBL document CHEMBL2396639, “Peptidomimetic modification improves cell permeation of bivalent farnesyltransferase inhibitors” (Bioorg Med Chem, 2013)
Each block holds one molecule with its values, some of them ahead of it. Calls of active or inactive are those of the source. The rule behind the calls is not given here. Residues, ends and D or L forms follow the SMILES beside them. *: point of attachment. X1 = NCC(CN)CCOc1cc(C(=O)*)cc(OCCC(CN)CN)c1OCCC(CN)CN; Ahx = NCCCCCC(=O)O

Columns and labels:
[1] = target: T1, Protein farnesyltransferase (Homo sapiens, UniProt P49354+P49356); experiment: Inhibition of recombinant FTase (unknown origin)-mediated K-Ras4B model peptide KKKKKKSK(Dans)TKCVIM farnesylation by fluorescence plate reader analysis in presence of FPP; format: protein-complex assay
In short: (§1)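 Recombinant mammalian FTase (50 nM) with dansylated K-Ras4B peptide (1 μM) and FPP (5 μM). Compound tested at 0–500 μM in 50 mM Tris HCl pH 7.5 at 30 °C. Reagents spotted separately, and buffer addition starts the reaction. Fluorescence (ex 340/em 520 nm) followed for 5 min on a plate reader, n = 3. IC50 converted to Ki by Cheng-Prusoff with peptide Km 0.033 μM.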

[2] = target: T1, Protein farnesyltransferase; experiment: Inhibition of FTase-mediated prenylation in human A549 cells assessed as inhibition of HDJ-2 processing at 10 to 100 uM treated twice on day 1 and day 3 followed by incubation for 4 days by Western blot analysis; format: cell-based
In short: (§2)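 T24 cells (MEM) or A549 cells (RPMI 1640), each with 10% bovine serum. Cells treated twice with compound at 10, 30 and 100 μM, or DMSO control, then harvested on day 4 and lysed in Tris pH 7.6/Triton X-100 buffer. Lysate (5 µg) run on 7.5% SDS-PAGE, transferred to PVDF, probed with anti-HDJ-2. Read as band shift from processed to unprocessed HDJ-2, detected by HRP anti-rabbit IgG with ECL.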

[3] = target: T1, Protein farnesyltransferase; experiment: Inhibition of FTase-mediated prenylation in human T24 cells assessed as inhibition of HDJ-2 processing at 10 to 100 uM treated twice on day 1 and day 3 followed by incubation for 4 days by Western blot analysis; format: cell-based; conditions: T-24; in short: as §2
[4] = system: T-24; experiment: Inhibition of GGTase1-mediated prenylation in human T24 cells assessed as inhibition of Rap1A processing at 10 to 100 uM treated twice on day 1 and day 3 followed by incubation for 4 days by Western blot analysis; format: cell-based
In short: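 T24 cells grown in MEM with 10% bovine serum. Treated twice with compound at 10, 30 and 100 μM, or DMSO control, then harvested on day 4 and lysed. Lysate (5 µg) run on 12.5% SDS-PAGE, transferred to PVDF, probed with anti-Rap1A. Geranylgeranylation read as shift from processed to unprocessed Rap1A band, detected by HRP anti-rabbit IgG with ECL.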

[5] = Drug uptake in human A549 cell cytosol at 25 uM after 3 hrs by confocal microscopy; format: ADME, cell-based
In short: (§3)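 A549 cells grown in RPMI 1640 with 10% heat-inactivated FBS at 37 °C, 5% CO2. Seeded on glass dish at 1×10^5 cells/mL, adhered overnight. Fluorescent BODIPY-labelled compound added from DMSO stock at 25 μM (0.1% DMSO final), 3 h at 37 °C. Cells washed four times with PBS, covered with Opti-MEM, imaged by laser scanning confocal microscopy.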

[6] = Drug uptake in human A549 cell nucleus at 25 uM after 3 hrs by confocal microscopy; format: ADME, cell-based; conditions: a549, 3 h; in short: as §3
[7] = system: A549; experiment: Drug uptake in human A549 cells assessed as accumulation on plasma membrane at 25 uM after 3 hrs by confocal microscopy; format: ADME, cell-based; conditions: a549, 3 h; in short: as §3
[8] = system: A549; experiment: Cellular uptake in human A549 cells at 25 uM after 3 hrs by confocal microscopy; format: ADME, cell-based; conditions: a549, 3 h; in short: as §3
[9] = target: T1, Protein farnesyltransferase; experiment: Inhibition of FTase (unknown origin)-mediated K-Ras4B model peptide KKKKKKSK(Dans)TKCVIM farnesylation by microplate reader analysis; format: protein-complex assay; in short: as §1

Ki [1]: 837 nM
SMILES: CSCC[C@H](NC(=O)c1ccc(NC[C@H](CS)NC(=O)CCCCCNC(=O)c2cc(OCCC(CN)CN)c(OCCC(CN)CN)c(OCCC(CN)CN)c2)cc1)C(=O)O

inhibition [2]: Active
inhibition [3]: Active
SMILES: COC(=O)[C@H](CCSC)NC(=O)c1ccc(NC[C@H](CS)NC(=O)CCCCCNC(=O)c2cc(OCCC(CN)CN)c(OCCC(CN)CN)c(OCCC(CN)CN)c2)cc1
inhibition [4]: inactive

Drug uptake [5]: Active
Drug uptake [6]: Not Active
SMILES: COC(=O)[C@H](CCSC)NC(=O)c1ccc(NC[C@H](CS)NC(=O)CCNC(=O)[C@H](CCCCNC(=O)CCC2=C3C(C)=CC(C)=[N+]3[B-](F)(F)n3c(C)cc(C)c32)NC(=O)c2cc(OCCC(CN)CN)c(OCCC(CN)CN)c(OCCC(CN)CN)c2)cc1

Drug uptake [7]: Not Active
SMILES: CC[C@H](C)[C@H](NC(=O)[C@@H](NC(=O)[C@H](CS)NC(=O)CCNC(=O)[C@H](CCCCNC(=O)CCC1=C2C(C)=CC(C)=[N+]2[B-](F)(F)n2c(C)cc(C)c21)NC(=O)c1cc(OCCC(CN)CN)c(OCCC(CN)CN)c(OCCC(CN)CN)c1)C(C)C)C(=O)N[C@@H](CCSC)C(=O)O

Drug uptake [8]: Active
SMILES: CC1=CC(C)=[N+]2C1=C(CCC(=O)NCCCC[C@H](NC(=O)c1cc(OCCC(CN)CN)c(OCCC(CN)CN)c(OCCC(CN)CN)c1)C(=O)O)c1c(C)cc(C)n1[B-]2(F)F

Ki [9]: 5 nM
Ki [1]: 15 nM
inhibition [2]: inactive
SMILES: CC[C@H](C)[C@H](NC(=O)[C@@H](NC(=O)[C@H](CS)NC(=O)CCCCCNC(=O)c1cc(OCCC(CN)CN)c(OCCC(CN)CN)c(OCCC(CN)CN)c1)C(C)C)C(=O)N[C@@H](CCSC)C(=O)O ({X1-Ahx}-CVIM-OH)

Ki [9]: 1100 nM
SMILES: CC[C@H](C)[C@H](NC(=O)[C@@H](NC(=O)[C@@H](N)CS)C(C)C)C(=O)N[C@@H](CCSC)C(=O)O

Ki [1]: 785 nM
SMILES: CSCC[C@H](NC(=O)c1ccc(NC[C@@H](N)CS)cc1)C(=O)O
